Results published in ChEMBL document CHEMBL4811287, “Discovery of dronedarone and its analogues as NLRP3 inflammasome inhibitors with potent anti-inflammation activity” (Bioorg Med Chem Lett, 2021).
Calls of active or inactive are those of the source. No cut-off for these calls is given here.

Assays:
[1] = biological target: NACHT, LRR and PYD domains-containing protein 3 (Mus musculus, UniProt Q8R4B8); test: (§1) Inhibition of NLRP3 inflammasome in LPS-primed mouse J774.A1 cells assessed as reduction in IL-1beta secretion preincubated with compound for 1 hr followed by nigericin stimulation for 1 hr by ELISA; format: cell-based
Method in brief: (§2)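 J774A.1 murine macrophages primed with LPS, exposed to compound at indicated doses for 1 h, then stimulated with nigericin for another 1 h; IL-1β released into supernatant measured by ELISA.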

[2] = Inhibition of K+ channel in LPS-primed mouse bone marrow derived macrophages assessed as inhibition of NLRP3 inflammasome activation-mediated IL-1beta release; format: tissue-based; details: BMDM
[3] = Inhibition of Cl- channel in human monocytes assessed as inhibition of ATP-induced NLRP3 inflammasome-activation mediated IL-1beta release; format: cell-based; details: Monocyte
Microglia = test: Inhibition of Ca2+ channel in mouse microglial cells assessed as inhibition of Abeta-stimulated NLRP3 inflammasome activation-mediated IL-1beta release at 36 nM by ELISA; format: cell-based
[4] = Inhibition of ATP-sensitive K+ channel in LPS-activated human monocytes assessed as inhibition of NLRP3 inflammasome activation-mediated IL-1beta release; format: cell-based; details: Monocyte
[5] = biological target: NACHT, LRR and PYD domains-containing protein 3 (Mus musculus) (UniProt Q8R4B8); test: Inhibition of NLRP3 inflammasome in LPS/nigericin-stimulated mouse J774.A1 cells assessed as effect on pro-caspase-1 expression level in cell lysates by Western blot analysis; format: subcellular
Method in brief: (§3)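 LPS-primed J774A.1 cells treated with compound, then nigericin-activated; NLRP3-related proteins analysed by Western blot in cell supernatant (caspase-1 p20, IL-1β) and cell lysate.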

J774.A1 = test: Effect on NLRP3 expression in LPS/nigericin-stimulated mouse J774.A1 cell lysates by western blot analysis; format: functional, subcellular; method in brief: as §3
[6] = biological target: NACHT, LRR and PYD domains-containing protein 3 (Mus musculus) (UniProt Q8R4B8); test: Inhibition of NLRP3 inflammasome in LPS/nigericin-stimulated mouse J774.A1 cells assessed as reduction in IL-1beta level in cell supernatant by Western blot analysis; details: dose 1-20 µM; method in brief: as §3
Mus musculus [7] = test: Antiinflammatory activity against LPS-induced sepsis C57BL/6 mouse model assessed as decrease in peritoneal fluid TNF-alpha level at 100 mg/kg, ip administered as single dose prior to LPS challenge by ELISA; format: functional, organism-based
Method in brief: (§4)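 C57BL/6 mice given 100 mg/kg ahead of intraperitoneal LPS injection. Serum and peritoneal lavage fluid collected and cytokines (IL-1β, IL-6, TNF-α) quantified by ELISA. n = 5 per group, means ± SEM, compared against LPS-only group.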

[8] = biological target: NACHT, LRR and PYD domains-containing protein 3 (Mus musculus) (UniProt Q8R4B8); test: Inhibition of NLRP3 inflammasome in LPS/nigericin-stimulated mouse J774.A1 cells assessed as effect on pro-IL-1beta expression level in cell lysates by Western blot analysis; format: subcellular; method in brief: as §3
Mus musculus [9] = test: Antiinflammatory activity against LPS-induced sepsis C57BL/6 mouse model assessed as decrease in serum IL-6 level at 100 mg/kg, ip administered as single dose prior to LPS challenge by ELISA; format: functional; details: C57BL/6, ip; method in brief: as §4
Mus musculus [10] = test: Antiinflammatory activity against LPS-induced sepsis C57BL/6 mouse model assessed as decrease in peritoneal fluid IL-1beta level at 100 mg/kg, ip administered as single dose prior to LPS challenge by ELISA; format: functional; details: C57BL/6, ip; method in brief: as §4
Mus musculus [11] = test: Antiinflammatory activity against LPS-induced sepsis C57BL/6 mouse model assessed as decrease in serum TNF-alpha level at 100 mg/kg, ip administered as single dose prior to LPS challenge by ELISA; format: functional; details: C57BL/6, ip; method in brief: as §4
Mus musculus [12] = test: Antiinflammatory activity against LPS-induced sepsis C57BL/6 mouse model assessed as decrease in peritoneal fluid IL-6 level at 100 mg/kg, ip administered as single dose prior to LPS challenge by ELISA; format: functional; details: C57BL/6, ip; method in brief: as §4
[13] = biological target: NACHT, LRR and PYD domains-containing protein 3 (Mus musculus) (UniProt Q8R4B8); test: as §1; format: cell-based; details: time 2.0 hrs; method in brief: as §2
[14] = biological target: NACHT, LRR and PYD domains-containing protein 3 (Mus musculus) (UniProt Q8R4B8); test: Inhibition of NLRP3 inflammasome in LPS/nigericin-stimulated mouse J774.A1 cells assessed as effect on ASC expression level in cell lysates by Western blot analysis; format: subcellular; method in brief: as §3
[15] = biological target: NACHT, LRR and PYD domains-containing protein 3 (Mus musculus) (UniProt Q8R4B8); test: Inhibition of NLRP3 inflammasome in LPS/nigericin-stimulated mouse J774.A1 cells assessed as reduction in caspase 1 p20 level in cell supernatants by Western blot analysis; details: dose 1-20 µM; method in brief: as §3
Mus musculus [16] = test: Antiinflammatory activity against LPS-induced sepsis C57BL/6 mouse model assessed as decrease in serum IL-1beta level at 100 mg/kg, ip administered as single dose prior to LPS challenge by ELISA; format: functional; details: C57BL/6, ip; method in brief: as §4

NACHT, LRR and PYD domains-containing protein 3 (Mus musculus), sequence (Q8R4B8 whole entry, the tested form may be a part): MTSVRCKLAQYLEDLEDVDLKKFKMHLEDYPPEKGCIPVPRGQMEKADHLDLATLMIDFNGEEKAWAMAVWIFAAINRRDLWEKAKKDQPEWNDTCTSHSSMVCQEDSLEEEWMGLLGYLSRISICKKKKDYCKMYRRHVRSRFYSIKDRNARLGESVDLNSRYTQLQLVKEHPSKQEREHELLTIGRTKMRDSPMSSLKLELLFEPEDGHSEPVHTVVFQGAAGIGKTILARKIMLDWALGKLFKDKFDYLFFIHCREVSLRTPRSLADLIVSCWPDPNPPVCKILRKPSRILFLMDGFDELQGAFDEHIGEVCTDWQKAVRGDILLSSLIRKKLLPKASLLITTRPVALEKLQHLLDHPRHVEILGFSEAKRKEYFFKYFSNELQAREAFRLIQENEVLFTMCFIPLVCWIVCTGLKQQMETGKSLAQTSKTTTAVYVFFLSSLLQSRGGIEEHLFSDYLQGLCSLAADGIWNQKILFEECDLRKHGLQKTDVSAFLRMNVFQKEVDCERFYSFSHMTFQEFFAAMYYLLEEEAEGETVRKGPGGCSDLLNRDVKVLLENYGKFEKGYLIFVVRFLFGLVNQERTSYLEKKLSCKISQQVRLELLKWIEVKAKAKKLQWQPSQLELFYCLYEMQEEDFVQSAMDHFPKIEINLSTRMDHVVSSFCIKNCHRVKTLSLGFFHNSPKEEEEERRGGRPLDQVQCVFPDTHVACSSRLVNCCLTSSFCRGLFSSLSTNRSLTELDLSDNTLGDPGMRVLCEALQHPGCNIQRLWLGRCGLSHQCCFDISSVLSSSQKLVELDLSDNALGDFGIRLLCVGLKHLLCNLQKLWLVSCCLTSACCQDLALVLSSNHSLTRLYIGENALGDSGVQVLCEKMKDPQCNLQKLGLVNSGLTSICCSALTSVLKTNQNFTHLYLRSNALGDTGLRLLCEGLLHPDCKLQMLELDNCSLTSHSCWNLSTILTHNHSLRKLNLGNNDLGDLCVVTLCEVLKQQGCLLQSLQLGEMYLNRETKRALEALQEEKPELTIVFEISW
NACHT, LRR and PYD domains-containing protein 3, sequence (Q8R4B8 whole entry, the tested form may be a part): as above

Row | Compound | IC50 [1] | other results
1 | CCCCc1oc2ccc(NS(=O)(=O)N(C)C)cc2c1C(=O)c1ccc(OCCCN(CCCC)CCCC)cc1 | 13.4 µM | –
2 | CCCCc1oc2ccc(NC(=O)Nc3ccc(Cl)cc3)cc2c1C(=O)c1ccc(OCCCN(CCCC)CCCC)cc1 | 16.1 µM | –
3 | C=CS(=O)(=O)Nc1ccc2oc(CCCC)c(C(=O)c3ccc(OCCCN(CCCC)CCCC)cc3)c2c1 | 25.3 µM | –
4 | CCCCc1oc2ccc(NS(=O)(=O)c3ccc(F)cc3)cc2c1C(=O)c1ccc(OCCCN(CCCC)CCCC)cc1 | 12.7 µM | –
5 | CCCCc1oc2ccc(NS(=O)(=O)CC)cc2c1C(=O)c1ccc(OCCCN(CCCC)CCCC)cc1 | 19 µM | –
6 | CCCCc1oc2ccc(NC(C)=O)cc2c1C(=O)c1ccc(OCCCN(CCCC)CCCC)cc1 | 6.77 µM | –
7 | CCCCc1oc2ccc(NS(=O)(=O)c3ccc(OC)cc3)cc2c1C(=O)c1ccc(OCCCN(CCCC)CCCC)cc1 | 27.9 µM | –
8 | CCCCc1oc2ccc(S(=O)(=O)NOC)cc2c1C(=O)c1ccc(OCCCN(CCCC)CCCC)cc1 | 83.8 µM | –
9 | CCCCc1oc2ccc(NC(=O)NC3CCCCC3)cc2c1C(=O)c1ccc(OCCCN(CCCC)CCCC)cc1 | 74.8 µM | –
10 | CCCCc1oc2ccc(NS(=O)(=O)NC(C)C)cc2c1C(=O)c1ccc(OCCCN(CCCC)CCCC)cc1 | 7.65 µM | –
11 | CCCCc1oc2ccc(NS(=O)(=O)C3CCCCC3)cc2c1C(=O)c1ccc(OCCCN(CCCC)CCCC)cc1 | 25 µM | –
12 | CC(O)CC(=O)O (stereo not drawn) [3-HYDROXYBUTYRIC ACID, (+/-)-] | – | IC50 [2]: 2000 µM
13 | CCCCc1oc2ccc(NC(=O)NCCC)cc2c1C(=O)c1ccc(OCCCN(CCCC)CCCC)cc1 | 19.2 µM | –
14 | CCCCc1oc2ccc(S(=O)(=O)NC(C)C)cc2c1C(=O)c1ccc(OCCCN(CCCC)CCCC)cc1 | 42.5 µM | –
15 | CCCCc1oc2ccc(NS(=O)(=O)C3CC3)cc2c1C(=O)c1ccc(OCCCN(CCCC)CCCC)cc1 | 45.5 µM | –
16 | CCCCc1oc2ccc(S(=O)(=O)N(CCC)CCC)cc2c1C(=O)c1ccc(OCCCN(CCCC)CCCC)cc1 | > 100 µM | –
17 | C=C(CC)C(=O)c1ccc(OCC(=O)O)c(Cl)c1Cl [ETHACRYNIC ACID] | – | IC50 [3]: 3 µM
18 | C=CC(=O)Nc1ccc2oc(CCCC)c(C(=O)c3ccc(OCCCN(CCCC)CCCC)cc3)c2c1 | 26.7 µM | –
19 | CCCCc1oc2ccc(NC(=O)c3ccc(OC)cc3)cc2c1C(=O)c1ccc(OCCCN(CCCC)CCCC)cc1 | > 100 µM | –
20 | CCCCc1oc2ccc(S(=O)(=O)N(C)C)cc2c1C(=O)c1ccc(OCCCN(CCCC)CCCC)cc1 | 61.1 µM | –
21 | CCCCc1oc2ccc(S(=O)(=O)NCCN(C)C)cc2c1C(=O)c1ccc(OCCCN(CCCC)CCCC)cc1 | > 100 µM | –

Row | Compound | IC50 [1] | other results
22 | CCCCc1oc2ccc(NC(=O)c3ccccc3)cc2c1C(=O)c1ccc(OCCCN(CCCC)CCCC)cc1 | 13.3 µM | –
23 | CCCCc1oc2ccc(NC(=O)NC(C)C)cc2c1C(=O)c1ccc(OCCCN(CCCC)CCCC)cc1 | 13.3 µM | –
24 | CCCCc1oc2ccc(NC(=O)Nc3ccc(C)cc3)cc2c1C(=O)c1ccc(OCCCN(CCCC)CCCC)cc1 | 71.2 µM | –
25 | CCCCc1oc2ccc(S(N)(=O)=O)cc2c1C(=O)c1ccc(OCCCN(CCCC)CCCC)cc1 | 26.7 µM | –
26 | CCCCc1oc2ccc(NS(=O)(=O)NC)cc2c1C(=O)c1ccc(OCCCN(CCCC)CCCC)cc1 | 11.4 µM | –
27 | CCCCc1oc2ccc(NC(=O)Nc3ccc(OC)cc3)cc2c1C(=O)c1ccc(OCCCN(CCCC)CCCC)cc1 | 24.5 µM | –
28 | CCCCc1oc2ccc(NS(=O)(=O)c3ccccc3)cc2c1C(=O)c1ccc(OCCCN(CCCC)CCCC)cc1 | 10.7 µM | –
29 | COCCOC(=O)C1=C(C)NC(C)=C(C(=O)OC(C)C)C1c1cccc([N+](=O)[O-])c1 (stereo not given) | – | inhibition (Microglia): 48%
30 | CCCCc1oc2ccc(NS(C)(=O)=O)cc2c1C(=O)c1ccc(OCCCN(CCCC)CCCC)cc1 [DRONEDARONE] | 6.84 µM | –
31 | COc1ccc(Cl)cc1C(=O)NCCc1ccc(S(=O)(=O)NC(=O)NC2CCCCC2)cc1 [GLYBURIDE] | – | IC50 [4]: 12 µM
32 | CCCCc1oc2ccc(NS(=O)(=O)c3cccnc3)cc2c1C(=O)c1ccc(OCCCN(CCCC)CCCC)cc1 | 33.4 µM | –
33 | CCCCc1oc2ccccc2c1C(=O)c1ccc(OCCCN(CCCC)CCCC)cc1 | > 100 µM | –
34 | CCCCc1oc2ccc(S(=O)(=O)NC)cc2c1C(=O)c1ccc(OCCCN(CCCC)CCCC)cc1 | 22.2 µM | –
35 | CCCCc1oc2ccc(NS(=O)(=O)c3ccc(C(F)(F)F)cc3)cc2c1C(=O)c1ccc(OCCCN(CCCC)CCCC)cc1 | 81.6 µM | –
36 | CCCCc1oc2ccc(NC(=O)NC3CCCC3)cc2c1C(=O)c1ccc(OCCCN(CCCC)CCCC)cc1 | 25 µM | –
37 | CCCCc1oc2ccc(NS(=O)(=O)c3ccc(C)cc3)cc2c1C(=O)c1ccc(OCCCN(CCCC)CCCC)cc1 | 25 µM | –
38 | CCCCC(=O)Nc1ccc2oc(CCCC)c(C(=O)c3ccc(OCCCN(CCCC)CCCC)cc3)c2c1 | 5.82 µM | –
39 | CCCCc1oc2ccc(NC(=O)Nc3ccc(C#N)cc3)cc2c1C(=O)c1ccc(OCCCN(CCCC)CCCC)cc1 | 18.5 µM | –
40 | CCCCc1oc2ccc(NC(=O)C(C)C)cc2c1C(=O)c1ccc(OCCCN(CCCC)CCCC)cc1 | 3.85 µM | inhibition [5]: inactive; Activity (J774.A1): inactive; inhibition [6]: Dose-Dependent Effect; Activity (Mus musculus [7]): inactive; inhibition [8]: inactive; inhibition in vivo at 100 mg/kg (Mus musculus [9]): 0%; inhibition in vivo at 100 mg/kg (Mus musculus [10]): 22%; inhibition in vivo at 100 mg/kg (Mus musculus [11]): 18%; inhibition in vivo at 100 mg/kg (Mus musculus [12]): 2%; inhibition [13]: Dose-Dependent Effect; inhibition [14]: inactive; inhibition [15]: Dose-Dependent Effect; inhibition in vivo at 100 mg/kg (Mus musculus [16]): 42%
41 | CCCCc1oc2ccc(N)cc2c1C(=O)c1ccc(OCCCN(CCCC)CCCC)cc1 | > 100 µM | –
42 | CCCCc1oc2ccc(NC(=O)C(C)(C)C)cc2c1C(=O)c1ccc(OCCCN(CCCC)CCCC)cc1 | 9.03 µM | –
